# Shown is part of a subset that was picked to be rich in hits.
# Calb FLC = affects C. albicans growth with fluconazole | actives 0.57% (n = 300,000) | growth inhibition, % (test concentration not listed) | C. albicans CaCi-2 (fluconazole-resistant clinical isolate) + fluconazole, Alamar Blue growth, 48 h;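 active means growth inhibition above about 58% in most replicates, limit read from the data, passing the limit was not always enough; inconclusive means exactly half the replicates above a set limit; inactive means most replicates below a set limit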;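 further: all wells also contain fluconazole at 8 µg/ml as a sub-toxic cotreatment; 0% = median of DMSO wells and 100% = median of geldanamycin control wells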
# L major viab = Leishmania major promastigote growth inhibition; inhibition, % at 10 µM; AID 1063; actives 9% (n = 200,000); Leishmania major promastigotes, resazurin fluorescence viability; in the data active means inhibition above about 50%;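 further: promastigotes grown with compound for 44 hours at 28 °C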
# T cruzi inh = blocks replication of Trypanosoma cruzi; actives 1.4% (n = 300,000); T. cruzi beta-gal in NIH3T3, luminescence, 90 h; inhibition, % (no concentration beside the values);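 active means mean inhibition across valid replicates above about 55%, limit read from the data; inconclusive means mean below that limit but half or more replicates reach it; inactive means mean below it, under half of replicates reach it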;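 further: signal also drops with host cell toxicity which is not excluded here; 0% = plate median of DMSO wells and 100% = zero luminescence signal; higher percent means less beta-gal luminescence so fewer parasites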
#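 assay system = mouse NIH/3T3 fibroblasts infected with β-gal-expressing T. cruzi Tulahuen C4 | input = 5,000 NIH/3T3 host cells per well | buffer or medium = DMEM plus 2% FBS | timing = 3 h host attachment, then at least 90 h co-culture | measured by = GalScreen luminescence, 60 min | evaluation = luminescence reflecting intracellular parasite burden, expressed as percent inhibition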
# PolyA inh = yeast polyadenylation inhibition. S. cerevisiae SKY197-pL101 polyadenylation reporter, beta-gal luminescence; efflux-impaired pdr1/pdr3 knockout yeast; score 100 = 6 SD above DMSO. activity score, % at 12 µM. actives 0.02% (n = 300,000);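 active means lowest replicate activity score at least 50, where 100 means six control SD above control mean; inconclusive means lowest score under 50 but half or more replicates reach 50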;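 further: yeast exposed to compound for 9 h at 30 °C; higher score means more reporter readthrough which indicates perturbed polyadenylation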
# NALP3 yeast inh = inhibitors of NALP3 inflammasome in yeast; Yeast reconstituted NLRP3/ASC/caspase-1, beta-gal luminescence, 24 h; actives 0.39% (n = 330,000); inhibition, % at 10 µM; AID 2825;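 active means inhibition of 50% or more; inactive means inhibition below 50%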;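 further: plate controls were induced DMSO wells for no effect and uninduced yeast grown without galactose for full effect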
# NALP1 inh = blocks the NALP1 inflammasome reconstituted in yeast. S. cerevisiae NALP1/ASC/caspase-1 growth, X-gal OD620, 72 h. actives 0.61% (n = 280,000). inhibition, % at 10 µM. AID 2071; in the data active means inhibition mostly above about 24%, no sharp cut-off; inactive means mostly below about 32%
# * = called active by the depositor; ? = inconclusive; . = not tested or not shown.
SMILES,Calb FLC,L major viab,T cruzi inh,PolyA inh,NALP3 yeast inh,NALP1 inh
O=C1CCCN1CCCNc1ncccc1[N+](=O)[O-],1,.,-3,7,27,16
COc1ccc(C(CNc2nc(-c3cccnc3)nc3ccccc23)N(C)C)cc1 (stereo not given),-15,.,45,-21,14,8
CCOC(=O)C1C(=O)C(C(C)=O)C(=O)CC1CC(C)SCC (stereo not given),-6,1,-1,19,10,44*
CCS(=O)(=O)c1ncc(Cl)c(C(=O)Nc2ccc(S(=O)(=O)N3CCCC(C)C3)cc2)n1 (stereo not given),0,.,56*,-19,16,10
CCN(Cc1ccccc1)C(c1ccncc1)c1nnnn1C(C)(C)C (stereo not given),30,11,12,4,3,6
COc1ccccc1N(C(=O)c1ccncc1)c1nc(-c2ccc([N+](=O)[O-])cc2)cs1,30,99*,62*,-24,3,31
S=C(NCc1ccccc1)Nc1ccc(Cl)cc1,-1,14,-9,-3,33,-8
O=C(C[n+]1cc(-c2ccccc2)n2c1CCC2)N1c2ccccc2Sc2ccccc21,-2,31,40,-3,5,24
COc1ccc(CCN2C(=O)CC(N3CCN(S(=O)(=O)c4ccccc4)CC3)C2=O)cc1 (stereo not given),-7,63*,0,11,9,-7
CN1CCN(c2nc(-c3ccc(Cl)s3)cs2)CC1,-6,85*,32,20,17,9
CCN(Cc1ccccc1)C(=O)c1nn(-c2ccc(OC)cc2)c(=O)c2c1c1ccccc1n2C,-5,50*,37,-24,9,1
CCOC(=O)CNC(c1ccccc1)c1cc(Br)ccc1NC(=O)CCN1CCOCC1 (stereo not given),111*,98*,?,-22,45,98*
Cc1ccc(Nc2ncccc2C(=O)NCc2cccs2)c(C)c1,?,96*,8,-12,1,10
O=C(CSc1nc(O)c(Cc2ccccc2)c(=O)n1-c1ccccc1)N1CCOCC1,-10,-7,-6,-3,11,40*
CC(C)c1csc(CN2CCN(CCc3ccccc3)C(CCO)C2)n1 (stereo not given),-24,89*,27,3,26,11
COc1cccc(CN2CC(C(=O)NCCSc3nnnn3C)CCC2=O)c1 (stereo not given),2,.,-16,8,-1,21
COC(=O)c1ccc(CSc2nnc(-c3ccncc3)n2Cc2ccccc2)o1,-12,76*,38,27,-8,14
N#Cc1c2c(c(NCc3ccco3)n3c1nc1ccccc13)CCC2,-1,8,.,-2,2,-6
CC(=O)N1CCN(CC(=O)Nc2cc(F)ccc2C)CC1,-7,.,-3,17,15,29
COc1cccc(NC(=O)CSc2nc3ccccc3c(=O)n2CCCC(=O)NCC2CCCO2)c1 (stereo not given),-4,.,4,5,16,12
O=C(NC1CCCCC1)C(c1ccc(O)cc1)N(CC1CCCO1)C(=O)C1COc2ccccc2O1 (stereo not given),-3,50*,38,-2,-1,6
Cc1nc(N/C(N)=N/S(=O)(=O)c2ccc([N+](=O)[O-])cc2)nc2ccccc12,6,54*,56*,2,11,22
Cc1ccc(NCc2ccco2)cc1C,-22,-4,.,-11,27,8
COC(=O)/C(=C\c1ccc([N+](=O)[O-])o1)NC(=O)c1ccccc1,102*,95*,49,-15,-6,-9
CC1=C(C(=O)N(C)C)C(c2ccc(C)s2)NC(=S)N1 (stereo not given),13,-5,9,-1,9,-6
SMILES,Calb FLC,L major viab,T cruzi inh,PolyA inh,NALP3 yeast inh,NALP1 inh
O=[N+]([O-])c1cccc(-c2nnc3ccccn23)c1,16,.,-4,0,7,.
CC(=O)N1CCN(c2ccc(S(=O)(=O)NCCN(C(C)C)C(C)C)cc2[N+](=O)[O-])CC1,-14,-2,8,12,22,12
CC(C)CC(=O)NC(=S)Nc1ccc(S(=O)(=O)NC(C)(C)C)cc1,14,62*,-2,-16,-12,16
C/C(Cn1cnc([N+](=O)[O-])n1)=N\NC(=O)c1ccccc1F,-3,0,75*,-5,-2,.
O=C(Cn1c(S(=O)(=O)Cc2ccccc2)nc2ccccc21)N1CCCCC1,9,42,-9,-7,13,-37
CC(C)(C)C(=O)/C(=C/c1ccc(Cl)cc1)n1cncn1,-1,.,18,-30,25,10
CCCCN(CC)Cc1c(O)ccc2c(-c3ccccc3)cc(=O)oc12,-5,.,30,6,16,.
COc1ccccc1C(O)(C(=O)N(NC(C)=O)c1ccccc1)c1ccccc1OC,-4,.,-5,1,4,-3
CC[n+]1c(/C=C/c2ccc(OC)c(OC)c2)ccc2ccccc21,-3,.,39,-6,15,12
Cc1ccc(NC(=S)NC2CCN(Cc3ccccc3)CC2)cc1C,-1,94*,-4,-23,18,0
O=C(O)COc1ccc(/C=C/c2nc3ccc([N+](=O)[O-])cc3s2)cc1,0,.,56*,-4,20,9
O=C(CCSc1nc2ccccc2s1)N/N=C/c1c(O)ccc2ccccc12,-16,58*,46,20,4,25
O=C(O)CCC(=O)Nc1ccc(Cc2ccc(NC(=O)CCC(=O)O)c(O)c2)cc1O,0,-6,2,0,1,28
CCOC(=O)C(C(=O)OCC)C(C(=O)OCC)N1CCOCC1 (stereo not given),-8,100*,-21,?,12,101*
CCC(C)NS(=O)(=O)c1ccc(S(=O)(=O)N(CC(=O)Nc2ccccc2)CC2CCCO2)cc1 (stereo not given),8,60*,13,6,-1,7
O=C(Nc1ccc(O)cc1)c1ccc2c(c1)C(=O)N(Cc1ccco1)C2=O,-1,61*,-9,29,8,24
CCCCN1C(=O)C2NN=C(C(=O)OC)C2C1=O (stereo not given),3,-6,-5,20,-3,-4
COc1ccccc1CN1C(=NC(=O)C2CCCCC2)SC2CS(=O)(=O)CC21 (stereo not given),10,.,20,14,3,9
CCOc1ccccc1NC(=O)c1cc(-c2ccncc2)nc2c(Cl)cccc12,-3,25,57*,7,.,-36
O=C(/C=C/c1ccc(O)cc1)c1ccc(O)cc1O,.,85*,-57,?,6,19
N=c1c2c(-c3ccccc3)c(-c3ccccc3)n(Cc3ccccc3)c2ncn1CCCn1ccnc1,1,100*,60*,0,21,30*
Cc1ccc2oc(C(=O)Nc3ccc(S(=O)(=O)Nc4ncccn4)cc3)c(C)c2c1,-12,.,5,14,-2,16
CN(CC(=O)Nc1ccc(Cl)c(C(F)(F)F)c1)C(=O)COC(=O)C1CC2CCCC(C1)C2=O (stereo not given),.,.,.,.,13,.

# Compound activity (PubChem)
